Test results published in ChEMBL document CHEMBL4680077, “Differentiation of skeletal osteogenic progenitor cells to osteoblasts with 3,4-diarylbenzopyran based amide derivatives: Novel osteogenic agents” (Eur J Med Chem, 2016).
Calls of active or inactive are those of the source. The calls are words filed in the database; no cut-off is given here.

Key:
Calvarial osteoblast [1] = experiment: Induction of osteoblast differentiation in mouse calvarial osteoblast assessed as increase in RUNX-2 mRNA expression at 1 pM incubated for 24 hrs by qPCR analysis; assay type: functional, cell-based
Summary of the method: (§1)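 Calvarial osteoblasts were treated at 1 pM for 24 and 48 h. Total RNA was extracted with TRIzol, and cDNA was made from 2 µg RNA. qPCR ran 40 cycles for BMP-2, RUNX-2, OCN and collagen type 1, with normalization to GAPDH. Mean ± SEM of three independent experiments.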

Calvarial osteoblast [2] = experiment: Induction of osteoblast differentiation in mouse calvarial osteoblast assessed as increase in BMP-2 mRNA expression at 1 pM incubated for 48 hrs by qPCR analysis; assay type: functional, cell-based; summary of the method: as §1
Calvarial osteoblast [3] = experiment: Induction of osteoblast differentiation in mouse calvarial osteoblast assessed as increase in collagen type 1 mRNA expression at 1 pM incubated for 24 and 48 hrs by qPCR analysis; assay type: functional, cell-based; summary of the method: as §1
Mus musculus [4] = experiment: In vivo osteogenic activity in ovariectomized BALB/c mouse assessed as increase in trabecular number at 1 to 10 mg/kg, po via gavage administered for 1 month by microCT imaging analysis; assay type: functional, organism-based; details: dose 1-10 mg/kg, time 1.0 months
Summary of the method: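 Ovariectomized female balb/c mice, 8 weeks old, 10 per group, received 1.0 or 10.0 mg kg-1 once daily by oral gavage (gum acacia vehicle) for 4 weeks, alongside sham and Ovx vehicle groups. Femurs were scanned by microCT. BV/TV, Tb.N and Tb.Sp were derived by the mean intercept length method. Mean ± SE.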

Mus musculus [5] = experiment: In vivo osteogenic activity in ovariectomized BALB/c mouse assessed as increase in bone stiffness at 1 to 10 mg/kg, po via gavage administered for 1 month by TKC Muromachi bone strength testing method; assay type: functional, organism-based; details: dose 1-10 mg/kg, time 1.0 months
Summary of the method: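 Ovariectomized balb/c mice were gavaged with 1 or 10 mg kg-1 daily for one month. Bones were then tested on a bone strength tester for energy, stiffness and force to break. Mean ± SEM compared with the Ovx vehicle group.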

Mus musculus [6] = experiment: In vivo osteogenic activity in ovariectomized BALB/c mouse assessed as decrease in serum CTx at 1 to 10 mg/kg, po via gavage administered for 30 days; assay type: functional, organism-based; details: dose 1-10 mg/kg, time 30.0 day
Summary of the method: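 Eight-week-old female balb/c mice were ovariectomized and dosed once daily by oral gavage at 1 or 10 mg kg-1 in vehicle (gum acacia in water) for 30 days; sham and Ovx vehicle groups served as controls. Serum CTx and osteocalcin were assayed in duplicate. n = 10 per group; mean ± SEM.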

[7] = Volume of distribution in Sprague-Dawley rat at 1 mg/kg, iv measured upto 24 hrs by LC-MS/MS analysis; assay type: ADME, organism-based; details: in vivo
[8] = Clearance in Sprague-Dawley rat at 1 mg/kg, po measured upto 24 hrs by LC-MS/MS analysis; assay type: ADME, organism-based; details: in vivo
Summary of the method: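 Female Sprague-Dawley rats (n = 4), fasted overnight 12–14 h, dosed orally at 1 mg kg-1 as a 0.25% CMC suspension and fed 3 h post-dose. Retro-orbital blood was taken from 0.25 to 24 h. Plasma was hexane-extracted and assayed by LC-MS/MS. Cmax and Tmax were read from the data; other parameters came from non-compartmental analysis. Mean ± S.D.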

[9] = Acute toxicity in Swiss albino mouse assessed as body weight at 300 mg/kg, po measured on day 7 (reference value: 22.75 +/- 0.38 g); assay type: organism-based; details: in vivo, 168 h, time 7 day
[10] = Acute toxicity in Swiss albino mouse assessed as RBC count at 50 mg/kg, po measured after 7 days (Rvb =6.0 +/- 0.28 million/mm3); assay type: organism-based; details: in vivo, 168 h, time 7 day
[11] = Acute toxicity in Swiss albino mouse assessed as RBC count at 300 mg/kg, po measured after 7 days (Rvb =6.0 +/- 0.28 million/mm3); assay type: organism-based; details: in vivo, 168 h, time 7 day
[12] = Acute toxicity in Swiss albino mouse assessed as absolute ovary weight at 5 mg/kg, po measured after 7 days (reference value: 0.04+/- 0.02 g); assay type: organism-based; details: in vivo, 168 h, time 7 day
[13] = Acute toxicity in Swiss albino mouse assessed as WBC count per thousand/mm3 at 5 mg/kg, po measured after 7 days (reference value: 6.84 +/- 0.83 /mm3); assay type: organism-based; details: in vivo, 168 h, time 7 day
[14] = Acute toxicity in Swiss albino mouse assessed as triglycerides level at 50 mg/kg, po measured after 7 days (reference value: 58.51 +/- 10.82 mg/dL); assay type: organism-based; details: in vivo, 168 h, time 7 day
[15] = Acute toxicity in Swiss albino mouse assessed as malondialdehyde level at 50 mg/kg, po measured after 7 days (reference value: 0.14 +/- 0.01 nM/mg); assay type: organism-based; details: in vivo, 168 h, time 7 day
[16] = Acute toxicity in Swiss albino mouse assessed as malondialdehyde level at 1000 mg/kg, po measured after 7 days (reference value: 0.14 +/- 0.01 nM/mg); assay type: organism-based; details: in vivo, 168 h, time 7 day
[17] = Acute toxicity in Swiss albino mouse assessed as monocyte count at 50 mg/kg, po measured after 7 days (reference value: 12.58 +/- 2.86 %); assay type: organism-based; details: in vivo, 168 h, time 7 day
[18] = Acute toxicity in Swiss albino mouse assessed as monocyte count at 300 mg/kg, po measured after 7 days (reference value: 12.58 +/- 2.86 %); assay type: organism-based; details: in vivo, 168 h, time 7 day
[19] = Acute toxicity in Swiss albino mouse assessed as eosinophil count at 5 mg/kg, po measured after 7 days (reference value: 6.34 +/- 1.04 %); assay type: organism-based; details: in vivo, 168 h, time 7 day
[20] = Acute toxicity in Swiss albino mouse assessed as eosinophil count at 1000 mg/kg, po measured after 7 days (reference value: 6.34 +/- 1.04 %); assay type: organism-based; details: in vivo, 168 h, time 7 day
[21] = Acute toxicity in Swiss albino mouse assessed as basophil count at 50 mg/kg, po measured after 7 days (reference value: 1.50 +/- 0.29 %); assay type: organism-based; details: in vivo, 168 h, time 7 day
[22] = Acute toxicity in Swiss albino mouse assessed as absolute lung weight at 50 mg/kg, po measured after 7 days (reference value: 0.16 +/- 0.01 g); assay type: organism-based; details: in vivo, 168 h, time 7 day
[23] = Acute toxicity in Swiss albino mouse assessed as absolute spleen weight at 1000 mg/kg, po measured after 7 days (reference value: 0.17 +/- 0.03 g); assay type: organism-based; details: in vivo, 168 h, time 7 day
[24] = Acute toxicity in Swiss albino mouse assessed as relative liver weight at 300 mg/kg, po measured after 7 days (reference value: 6.81 +/- 2.14 %); assay type: organism-based; details: in vivo, 168 h, time 7 day
[25] = Acute toxicity in Swiss albino mouse assessed as relative lung weight at 1000 mg/kg, po measured after 7 days (reference value: 0.70 +/- 0.08 %); assay type: organism-based; details: in vivo, 168 h, time 7 day
[26] = Acute toxicity in Swiss albino mouse assessed as relative spleen weight at 5 mg/kg, po measured after 7 days (reference value: 0.73 +/- 0.14 %); assay type: organism-based; details: in vivo, 168 h, time 7 day
[27] = Acute toxicity in Swiss albino mouse assessed as relative spleen weight at 1000 mg/kg, po measured after 7 days (reference value: 0.73 +/- 0.14 %); assay type: organism-based; details: in vivo, 168 h, time 7 day
[28] = Toxicity in ovariectomized BALB/c mouse assessed as uterine estrogenicity by measuring uterine weights at 1 to 10 mg/kg, po administered for 30 days and measured on day 30; assay type: organism-based; details: in vivo, 720 h, dose 1-10 mg/kg, time 30 day
Summary of the method: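 Six-to-eight-week-old balb/c mice (n = 10) were ovariectomized and dosed orally for 30 consecutive days: test agent at 1 or 10 mg kg-1 day-1, or 17β-E2 at 0.01 mg kg-1 day-1. Uterine weights were recorded and compared with the Ovx vehicle group; mean ± SEM.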

CCCCN(C)C(=O)CCCCOc1ccc([C@H]2c3ccc(OC)cc3OC(C)(C)[C@@H]2c2ccccc2)cc1
Activity (Calvarial osteoblast [1]): Active
Activity (Calvarial osteoblast [2]): Active
Activity (Calvarial osteoblast [3]): Active
Activity (Mus musculus [4]): Active
Activity (Mus musculus [5]): Active
Activity (Mus musculus [6]): Active
Vd [7]: 5.61 L/kg
CL [8]: 18.3 mL/min/kg
Activity [9]: 23.31 g
Activity [10]: 8.16 million/mm3
Activity [11]: 7.31 million/mm3
Activity [12]: 0.07 g
Activity [13]: 6.1 10^3/mm3
Activity [14]: 83.78 mg/dL
Activity [15]: 0.14 nM/mg
Activity [16]: 0.16 nM/mg
Activity [17]: 12.35%
Activity [18]: 8.99%
Activity [19]: 8.35%
Activity [20]: 5.35%
Activity [21]: 0.5%
Activity [22]: 0.2 g
Activity [23]: 0.1 g
Activity [24]: 4.84%
Activity [25]: 0.75%
Activity [26]: 0.46%
Activity [27]: 0.5%
Activity [28]: Non-Toxic
